Source: ChEMBL document CHEMBL2057071, “Hit-to-lead investigation of a series of novel combined dopamine D2 and muscarinic M1 receptor ligands with putative antipsychotic and pro-cognitive potential” (Bioorg Med Chem Lett, 2012)

Legend:
Liver microsomes [1] = assay: Intrinsic clearance in human liver microsomes at 1 uM after 60 mins; type: ADME, Microsome; conditions: 1 h
D(2) dopamine receptor [2] = target: T1, D(2) dopamine receptor (Homo sapiens, UniProt P14416); assay: Displacement of [3H]raclopride from human D2L receptor expressed in CHO cells after 60 mins by scintillation proximity assay; type: cell-based
T1 sequence (P14416 whole entry): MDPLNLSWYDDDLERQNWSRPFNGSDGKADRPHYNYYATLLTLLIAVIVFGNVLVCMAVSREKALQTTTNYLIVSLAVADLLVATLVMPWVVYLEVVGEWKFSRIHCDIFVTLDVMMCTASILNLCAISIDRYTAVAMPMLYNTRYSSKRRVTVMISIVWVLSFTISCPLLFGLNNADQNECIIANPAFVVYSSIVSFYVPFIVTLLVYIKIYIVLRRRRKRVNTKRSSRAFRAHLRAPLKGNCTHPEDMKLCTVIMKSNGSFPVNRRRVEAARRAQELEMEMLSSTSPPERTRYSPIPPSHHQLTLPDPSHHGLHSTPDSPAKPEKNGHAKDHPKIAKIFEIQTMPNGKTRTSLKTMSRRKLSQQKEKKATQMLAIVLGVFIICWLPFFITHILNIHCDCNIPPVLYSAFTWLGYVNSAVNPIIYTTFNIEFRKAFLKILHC

[3] = target: T2, Muscarinic acetylcholine receptor M1 (Homo sapiens, UniProt P11229); assay: Agonist activity at human M1 receptor expressed in CHO-K1 cells assessed as calcium mobilization for 6 mins by Calcium4-based staining; type: functional, cell-based
T2 sequence (P11229 whole entry): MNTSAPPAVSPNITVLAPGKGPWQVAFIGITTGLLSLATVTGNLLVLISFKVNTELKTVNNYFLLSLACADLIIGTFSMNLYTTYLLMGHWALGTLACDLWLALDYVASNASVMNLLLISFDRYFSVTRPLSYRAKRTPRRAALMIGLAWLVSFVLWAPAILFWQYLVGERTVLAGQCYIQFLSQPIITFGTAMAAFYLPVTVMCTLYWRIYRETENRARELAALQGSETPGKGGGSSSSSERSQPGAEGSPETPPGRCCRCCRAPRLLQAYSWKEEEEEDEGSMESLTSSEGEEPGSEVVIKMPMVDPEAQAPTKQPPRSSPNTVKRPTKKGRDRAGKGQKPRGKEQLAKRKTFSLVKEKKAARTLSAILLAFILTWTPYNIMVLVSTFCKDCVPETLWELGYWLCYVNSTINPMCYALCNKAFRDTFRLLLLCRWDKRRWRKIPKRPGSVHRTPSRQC

D(2) dopamine receptor [4] = target: T1, D(2) dopamine receptor; assay: Displacement of [3H]raclopride from human D2L receptor expressed in CHO cells at 10 uM after 60 mins by scintillation proximity assay; type: cell-based
[5] = target: T3, Muscarinic acetylcholine receptor M1 (Homo sapiens) (UniProt P11229); assay: Agonist activity at human M1 receptor expressed in CHO-K1 cells assessed as calcium mobilization at 10 uM for 6 mins by Calcium4-based staining; type: functional, cell-based
T3 sequence (whole entry): T2 sequence (P11229 whole entry)
In short: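 Functional agonism read as percent activity at 10 µM test concentration when no EC₅₀ could be established; means of two experiments.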

[6] = target: Voltage-gated inwardly rectifying potassium channel KCNH2 (Homo sapiens, UniProt Q12809); assay: Inhibition of human ERG expressed in CHO cells after 30 mins by Rb+ flux assay
Sequence of Voltage-gated inwardly rectifying potassium channel KCNH2 (Q12809 whole entry): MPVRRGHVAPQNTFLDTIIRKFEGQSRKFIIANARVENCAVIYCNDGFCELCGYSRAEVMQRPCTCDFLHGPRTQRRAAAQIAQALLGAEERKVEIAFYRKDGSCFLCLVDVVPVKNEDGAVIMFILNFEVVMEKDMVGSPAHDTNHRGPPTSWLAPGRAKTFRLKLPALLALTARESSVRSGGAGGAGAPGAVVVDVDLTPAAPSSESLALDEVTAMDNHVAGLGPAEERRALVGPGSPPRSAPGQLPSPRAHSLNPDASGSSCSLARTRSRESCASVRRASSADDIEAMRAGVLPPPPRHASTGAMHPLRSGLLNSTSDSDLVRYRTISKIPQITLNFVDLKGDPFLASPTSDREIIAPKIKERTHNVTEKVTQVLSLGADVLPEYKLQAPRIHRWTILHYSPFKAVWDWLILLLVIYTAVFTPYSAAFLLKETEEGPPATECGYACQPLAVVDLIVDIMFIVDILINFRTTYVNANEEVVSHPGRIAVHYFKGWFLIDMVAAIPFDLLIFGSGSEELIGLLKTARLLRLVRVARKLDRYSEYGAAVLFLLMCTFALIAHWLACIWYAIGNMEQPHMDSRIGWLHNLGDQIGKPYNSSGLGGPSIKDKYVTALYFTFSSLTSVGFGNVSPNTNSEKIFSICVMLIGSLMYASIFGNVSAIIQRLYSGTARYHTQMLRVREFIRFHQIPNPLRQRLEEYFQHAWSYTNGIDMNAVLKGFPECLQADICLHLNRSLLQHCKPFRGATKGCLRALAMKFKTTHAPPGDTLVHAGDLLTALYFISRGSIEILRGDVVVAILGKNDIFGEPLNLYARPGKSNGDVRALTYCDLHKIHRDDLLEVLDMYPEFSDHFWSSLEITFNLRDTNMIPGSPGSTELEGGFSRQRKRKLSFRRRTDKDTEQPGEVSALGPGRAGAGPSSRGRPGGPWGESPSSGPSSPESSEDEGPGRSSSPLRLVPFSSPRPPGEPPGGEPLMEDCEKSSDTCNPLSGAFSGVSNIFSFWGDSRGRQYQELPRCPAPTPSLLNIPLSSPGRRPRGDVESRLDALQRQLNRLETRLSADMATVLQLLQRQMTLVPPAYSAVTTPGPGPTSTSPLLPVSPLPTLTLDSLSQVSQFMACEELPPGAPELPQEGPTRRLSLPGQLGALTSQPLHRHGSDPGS

[7] = target: T4, Muscarinic acetylcholine receptor M5 (Homo sapiens) (UniProt P08912); assay: Agonist activity at human muscarinic M5 receptor expressed in BHK-21 cells assessed as calcium mobilization at 10 uM for 6 mins by Calcium4-based staining relative to acetylcholine; type: functional, cell-based
T4 sequence (whole entry): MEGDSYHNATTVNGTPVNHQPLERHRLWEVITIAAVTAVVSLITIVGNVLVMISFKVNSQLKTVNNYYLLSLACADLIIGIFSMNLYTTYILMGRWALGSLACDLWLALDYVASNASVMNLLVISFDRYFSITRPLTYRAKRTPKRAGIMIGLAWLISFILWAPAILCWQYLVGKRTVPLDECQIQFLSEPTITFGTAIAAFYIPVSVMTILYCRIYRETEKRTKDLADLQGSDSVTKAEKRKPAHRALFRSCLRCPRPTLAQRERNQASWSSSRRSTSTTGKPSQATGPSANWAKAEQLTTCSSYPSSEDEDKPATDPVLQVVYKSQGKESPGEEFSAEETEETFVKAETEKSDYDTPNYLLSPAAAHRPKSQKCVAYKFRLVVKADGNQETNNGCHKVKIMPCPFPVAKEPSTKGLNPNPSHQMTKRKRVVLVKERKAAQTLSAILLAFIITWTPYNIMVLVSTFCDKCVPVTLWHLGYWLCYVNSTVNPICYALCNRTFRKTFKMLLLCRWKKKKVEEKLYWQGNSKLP

[8] = target: T5, Muscarinic acetylcholine receptor M2 (Homo sapiens) (UniProt P08172); assay: Agonist activity at human muscarinic M2 receptor expressed in CHO-K1 cells assessed as calcium mobilization at 10 uM for 6 mins by Calcium4-based staining relative to acetylcholine; type: functional, cell-based
T5 sequence (whole entry): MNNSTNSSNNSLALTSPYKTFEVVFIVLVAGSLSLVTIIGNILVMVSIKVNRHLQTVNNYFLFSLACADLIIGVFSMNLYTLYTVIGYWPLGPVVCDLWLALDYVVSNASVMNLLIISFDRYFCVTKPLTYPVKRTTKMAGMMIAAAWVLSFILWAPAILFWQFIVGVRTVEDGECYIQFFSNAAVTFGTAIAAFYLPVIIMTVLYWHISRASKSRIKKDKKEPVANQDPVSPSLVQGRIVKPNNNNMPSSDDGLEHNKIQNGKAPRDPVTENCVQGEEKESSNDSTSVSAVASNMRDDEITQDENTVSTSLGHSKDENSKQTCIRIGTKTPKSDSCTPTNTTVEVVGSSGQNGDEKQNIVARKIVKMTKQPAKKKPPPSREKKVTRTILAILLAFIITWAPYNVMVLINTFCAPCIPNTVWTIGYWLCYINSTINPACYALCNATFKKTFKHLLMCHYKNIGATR

[9] = Dissociation constant, pKa of the compound; type: physicochemical
[10] = target: Muscarinic acetylcholine receptor M1 (Homo sapiens, UniProt P11229, Y381A); assay: Agonist activity at human muscarinic M1 receptor Y381A mutant expressed in BHK-21 cells assessed as calcium mobilization for 6 mins by Calcium4-based staining; type: functional, cell-based
Sequence of Muscarinic acetylcholine receptor M1 (Homo sapiens, UniProt P11229, Y381A) (P11229 whole entry Y381A): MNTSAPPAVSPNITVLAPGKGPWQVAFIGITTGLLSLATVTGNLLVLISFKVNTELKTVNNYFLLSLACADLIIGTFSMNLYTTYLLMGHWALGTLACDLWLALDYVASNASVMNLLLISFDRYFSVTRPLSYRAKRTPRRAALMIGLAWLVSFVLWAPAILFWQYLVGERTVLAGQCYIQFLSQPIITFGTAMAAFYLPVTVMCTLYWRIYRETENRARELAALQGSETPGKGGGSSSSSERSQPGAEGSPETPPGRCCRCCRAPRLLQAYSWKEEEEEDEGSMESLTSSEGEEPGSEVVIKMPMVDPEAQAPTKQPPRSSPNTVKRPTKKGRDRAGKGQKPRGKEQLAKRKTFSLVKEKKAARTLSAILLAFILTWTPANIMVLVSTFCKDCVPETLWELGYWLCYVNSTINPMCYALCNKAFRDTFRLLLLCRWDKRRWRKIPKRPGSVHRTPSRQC

Liver microsomes [11] = assay: Intrinsic clearance in rat liver microsomes at 1 uM after 60 mins; type: ADME, Microsome; conditions: 1 h
Hepatocyte = assay: Intrinsic clearance in Sprague-Dawley rat hepatocytes at 1 uM after 60 mins; type: ADME, cell-based; conditions: 1 h
[12] = Lipophilicity, logP of the compound; type: physicochemical; conditions: octanol/water
[13] = target: T6, Muscarinic acetylcholine receptor M4 (Homo sapiens) (UniProt P08173); assay: Agonist activity at human muscarinic M4 receptor expressed in BHK-21 cells assessed as calcium mobilization at 10 uM for 6 mins by Calcium4-based staining relative to acetylcholine; type: functional, cell-based
T6 sequence (whole entry): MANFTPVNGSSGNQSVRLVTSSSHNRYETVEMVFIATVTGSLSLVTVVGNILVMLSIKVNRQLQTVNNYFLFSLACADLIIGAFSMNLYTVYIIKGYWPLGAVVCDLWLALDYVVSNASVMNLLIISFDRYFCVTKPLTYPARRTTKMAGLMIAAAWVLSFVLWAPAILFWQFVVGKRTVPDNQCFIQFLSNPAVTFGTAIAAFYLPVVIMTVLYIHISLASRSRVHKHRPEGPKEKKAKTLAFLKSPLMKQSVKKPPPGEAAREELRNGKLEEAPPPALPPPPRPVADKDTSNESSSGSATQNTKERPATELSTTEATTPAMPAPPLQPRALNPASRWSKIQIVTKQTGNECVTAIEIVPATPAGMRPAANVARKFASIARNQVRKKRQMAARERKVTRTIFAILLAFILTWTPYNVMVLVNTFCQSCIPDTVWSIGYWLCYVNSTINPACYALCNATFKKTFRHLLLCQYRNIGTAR

[14] = Plasma clearance in […] Sprague-Dawley rat; type: ADME, organism-based
[15] = target: Muscarinic acetylcholine receptor M3 (Homo sapiens) (UniProt P20309); assay: Agonist activity at human muscarinic M3 receptor expressed in BHK-21 cells assessed as calcium mobilization atb 10 uM for 6 mins by Calcium4-based staining relative to acetylcholine; type: functional, cell-based
Sequence of Muscarinic acetylcholine receptor M3 (Homo sapiens) (P20309 whole entry, looked up): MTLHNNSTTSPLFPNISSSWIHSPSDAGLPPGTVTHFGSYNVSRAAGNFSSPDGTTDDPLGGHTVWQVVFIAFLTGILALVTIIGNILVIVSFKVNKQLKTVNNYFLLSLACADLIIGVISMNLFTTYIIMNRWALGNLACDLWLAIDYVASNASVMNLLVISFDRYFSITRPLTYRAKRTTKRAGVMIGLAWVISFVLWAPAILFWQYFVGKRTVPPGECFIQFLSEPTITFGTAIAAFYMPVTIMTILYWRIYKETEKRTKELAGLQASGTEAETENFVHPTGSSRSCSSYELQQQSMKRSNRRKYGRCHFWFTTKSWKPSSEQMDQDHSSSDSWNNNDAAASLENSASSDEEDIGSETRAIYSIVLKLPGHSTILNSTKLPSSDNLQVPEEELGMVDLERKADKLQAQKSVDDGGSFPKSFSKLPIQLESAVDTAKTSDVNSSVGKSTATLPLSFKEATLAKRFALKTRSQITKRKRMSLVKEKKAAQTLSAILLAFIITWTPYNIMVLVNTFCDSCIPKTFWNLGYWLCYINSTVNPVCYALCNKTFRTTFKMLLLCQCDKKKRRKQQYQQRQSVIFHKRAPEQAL

Row | Structure (SMILES) | CLH (Liver microsomes [1]) | Ki (D(2) dopamine receptor [2]) | EC50 [3] | Emax [5] | IC50 [6] | other results
1 | O=C1CCc2cccc(F)c2N1CCCN1CCC(n2c(=O)[nH]c3ccccc32)CC1 | 5.5 L/min | 95 nM | 300 nM | – | – | –
2 | O=C1CCc2c(F)cccc2N1CCCN1CCC(n2c(=O)[nH]c3ccccc32)CC1 | 4.2 L/min | 60 nM | 68 nM | – | – | –
3 | O=C1CCc2ccncc2N1CCCN1CCC(n2c(=O)[nH]c3ccccc32)CC1 | 3.6 L/min | – | – | 7% | – | Activity (D(2) dopamine receptor [4]): 55%
4 | O=C1COc2ccccc2N1CCCN1CCC(n2c(=O)[nH]c3cnccc32)CC1 | 1.7 L/min | 1350 nM | – | 4% | 46000 nM | –
5 | O=C1COc2ccccc2N1CCCN1CCC(n2c(=O)[nH]c3ccccc32)CC1 | 5.1 L/min | 16 nM | 73 nM | – | – | –
6 | O=C1COc2ccccc2N1CCCN1CCC(n2c(=O)[nH]c3cccnc32)CC1 | 3.5 L/min | 1250 nM | 1700 nM | – | 13000 nM | –
7 | O=C1CCc2ccccc2N1CCCN1CCC(n2c(=O)[nH]c3ccccc32)CC1 | 3.9 L/min | 9.5 nM | 110 nM | – | – | Emax [7]: 0%; Emax [8]: 0%; pKa [9]: 7.6; EC50 [10]: 6.3 nM; CLH (Liver microsomes [11]): 130 mL/min; CLH (Hepatocyte): 160 mL/min; logP [12]: 2.8; Emax [13]: 8%; CL/F [14]: 50 mL/min/kg; Emax [15]: 0%
8 | O=C1COc2ccccc2N1CCCN1CCC(n2c(=O)[nH]c3ccncc32)CC1 | 0.9 L/min | > 9500 nM | 1200 nM | – | > 50000 nM | –
9 | O=C1CCc2ccccc2N1CCCN1CCC(c2ccc3[nH]ccc3c2)CC1 | 9 L/min | 42 nM | 160 nM | – | 4400 nM | pKa [9]: 9; logP [12]: 4.1
10 | O=C1COc2ccccc2N1CCCN1CCC(n2c(=O)[nH]c3ncccc32)CC1 | 2.6 L/min | 650 nM | – | 8% | – | –
11 | O=C1COc2ccccc2N1CCCN1CCC(n2c(=O)[nH]c3cc(F)ccc32)CC1 | 8.8 L/min | 2.5 nM | 66 nM | – | 1900 nM | –
12 | O=C1COc2ccccc2N1CCCN1CCC(n2c(=O)[nH]c3c(F)cccc32)CC1 | 13 L/min | 15 nM | 110 nM | – | 3400 nM | –
13 | O=C1COc2ccccc2N1CCCN1CCC(n2c(=O)[nH]c3ccc(F)cc32)CC1 | 8.7 L/min | 14 nM | 44 nM | – | 4400 nM | –
14 | O=C1CCc2cnccc2N1CCCN1CCC(n2c(=O)[nH]c3ccccc32)CC1 | 9.4 L/min | 1100 nM | – | 0% | – | –
15 | O=C1CCc2cc(F)ccc2N1CCCN1CCC(n2c(=O)[nH]c3ccccc32)CC1 | 6.2 L/min | 6.5 nM | – | 24% | – | –
16 | O=c1[nH]c2ccccc2n1C1CCN(CCOc2ccccc2)CC1 [OXIPEROMIDE] | 1.4 L/min | 5.5 nM | 400 nM | – | – | pKa [9]: 7.4; logP [12]: 3.4
17 | O=C1CCc2cccnc2N1CCCN1CCC(n2c(=O)[nH]c3ccccc32)CC1 | 1.3 L/min | 600 nM | 20 nM | – | – | –
18 | O=C1COc2ccccc2N1CCCN1CCC(n2c(=O)[nH]c3cccc(F)c32)CC1 | 12 L/min | 41 nM | – | 22% | – | –
19 | O=C1CCc2ccc(F)cc2N1CCCN1CCC(n2c(=O)[nH]c3ccccc32)CC1 | 7.8 L/min | 90 nM | – | 23% | – | –
20 | O=C1CCc2ccccc2N1OCCN1CCC(n2c(=O)[nH]c3ccccc32)CC1 | 2.3 L/min | 55 nM | – | 31% | – | –
21 | O=C1CCc2ncccc2N1CCCN1CCC(n2c(=O)[nH]c3ccccc32)CC1 | 2.8 L/min | 2200 nM | 12 nM | – | – | –
22 | O=C(Cc1ccccc1)NC1CCN(CCCN2C(=O)COc3ccccc32)CC1 | 3.4 L/min | > 5000 nM | – | – | 20000 nM | pKa [9]: 7.9; logP [12]: 2.4
23 | CC(=O)OCC[N+](C)(C)C | – | – | – | – | – | Emax [15]: 100%
